Measured values as given in ChEMBL document CHEMBL4311940, “Design, Synthesis, and Biological Evaluation of 4-Methyl Quinazoline Derivatives as Anticancer Agents Simultaneously Targeting Phosphoinositide 3-Kinases and Histone Deacetylases” (J Med Chem, 2019).

How the values were obtained:
K562 = assay: Antiproliferative activity against human K562 cells after 96 hrs by MTT assay; type: functional, cell-based; conditions: K562, 96 h
HepG2 = assay: Antiproliferative activity against human HepG2 cells after 96 hrs by MTT assay; type: functional, cell-based; conditions: HepG2, 96 h
[1] = target: Phosphatidylinositol 4,5-bisphosphate 3-kinase catalytic subunit beta isoform (Homo sapiens, UniProt P42338); assay: Inhibition of recombinant human PIK3CB using PIP2 as substrate incubated for 1 hr by ADP-glo assay
Procedure, shortened: (§1)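 Recombinant PI3Kβ, -γ or -δ, serially diluted compound, PIP2 substrate and ATP combined in kinase buffer. Incubated 1 h at room temperature in the dark, then stopped with ADP-Glo reagent. Luminescence read after kinase detection reagent; IC50 by curve fitting.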

HCT-116 [2] = assay: Induction of apoptosis in human HCT116 cells assessed as necrotic cells at 500 nM after 48 hrs by Annexin V-FITC/propidium iodide staining-based flow cytometric analysis (reference value: 5.23%); type: functional
HCT-116 [3] = assay: Induction of apoptosis in human HCT116 cells assessed as late apoptotic cells at 20 nM after 48 hrs by Annexin V-FITC/propidium iodide staining-based flow cytometric analysis (reference value: 3.87%); type: functional
[4] = Mutagenicity in Salmonella typhimurium TA1535 at 5 to 500 ug/plate in absence of s9 mix by Ames test; type: toxicity; conditions: salmonella enterica subsp. enterica serovar typhimurium
Procedure, shortened: (§2)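 Plate incorporation method at 5, 50 and 500 μg/plate, with and without S9 activation. At least three plates per dose, incubated 72 h at 37 °C, revertants counted. Mean revertants compared with vehicle and positive controls.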

[5] = target: Voltage-gated inwardly rectifying potassium channel KCNH2 (Homo sapiens, UniProt Q12809); assay: Inhibition of human ERG stably expressed in CHO cells by whole cell patch clamp method; type: cell-based
Procedure, shortened: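 CHO cells stably expressing hERG, grown in F-12 (Ham)/GlutaMAX with 10% FBS, penicillin G, blasticidin S and hygromycin B. Expression induced with 1 μg/mL doxycycline, cells cultured 24 h, then recorded by whole-cell patch clamp.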

[6] = target: Phosphatidylinositol 4,5-bisphosphate 3-kinase catalytic subunit gamma isoform (Homo sapiens, UniProt P48736); assay: Inhibition of recombinant human His-tagged PIK3CG expressed in baculovirus expression system using PIP2 as substrate incubated for 1 hr by ADP-glo assay; procedure, shortened: as §1
NCI-H460 = assay: Antiproliferative activity against human NCI-H460 cells after 96 hrs by MTT assay; type: functional, cell-based; conditions: NCI-H460, 96 h
HCT-116 [7] = assay: Induction of apoptosis in human HCT116 cells assessed as necrotic cells at 20 nM after 48 hrs by Annexin V-FITC/propidium iodide staining-based flow cytometric analysis (reference value: 5.23%); type: functional
SW1990 = assay: Antiproliferative activity against human SW1990 cells after 96 hrs by MTT assay; type: functional, cell-based; conditions: SW1990, 96 h
DU-145 = assay: Antiproliferative activity against human DU145 cells after 96 hrs by MTT assay; type: functional, cell-based; conditions: DU-145, 96 h
[8] = AUC (0 to infinity) in ICR mouse at 3 mg/kg, iv measured after 0.033 to 24 hrs by LC/MS/MS analysis; type: ADME, organism-based; design: dose 3 mg/kg, time infinity, route intravenous; conditions: in vivo
Procedure, shortened: (§3)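 ICR mice; iv 3 mg/kg in 10% DMSO/saline (3 mice/group), blood at 0.033, 0.083, 0.25, 0.5, 1, 2, 4, 8, 12, 24 h; po 30 mg/kg as 0.5% cmc/0.3% Tween 80 suspension (5 mice/group), blood at 0.083–24 h. Plasma extracted with acetonitrile, LC/MS/MS; parameters by noncompartmental analysis.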

[9] = Oral bioavailability in ICR mouse at 30 mg/kg measured after 0.083 to 24 hrs by LC/MS/MS analysis; type: ADME, organism-based; conditions: in vivo
Procedure, shortened: (§4)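 Male-unspecified ICR mice, 3 per group iv (3 mg/kg in 10% DMSO/saline) and 5 per group po (30 mg/kg in 0.5% cmc/0.3% Tween 80). Blood sampled 0.033 (iv) or 0.083 (po) to 24 h. Plasma extracted with acetonitrile, analysed by LC/MS/MS; noncompartmental analysis.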

Histone deacetylase 8 = Histone deacetylase 8 (Homo sapiens, UniProt Q9BY41); assay: Inhibition of recombinant human full length C-terminal His-tagged HDAC8 expressed in baculovirus infected Sf9 insect cells using Ac-peptide as substrate preincubated for 15 mins followed by substrate addition and measured after 1 hr
Procedure, shortened: (§5)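 Recombinant HDAC isoforms mixed with serially diluted compound in assay buffer for 15 min at room temperature. Ac-peptide substrate then added and incubated 1 h at room temperature. Signal read on a plate reader; IC50 by curve fitting.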

[10] = Mutagenicity in Salmonella typhimurium TA102 at 5 to 500 ug/plate in absence of s9 mix by Ames test; type: toxicity; conditions: salmonella enterica subsp. enterica serovar typhimurium; procedure, shortened: as §2
[11] = Tmax in ICR mouse at 3 mg/kg, iv measured after 0.033 to 24 hrs by LC/MS/MS analysis; type: ADME, organism-based; conditions: in vivo; procedure, shortened: as §4
[12] = AUC (0 to t) in ICR mouse at 30 mg/kg, po measured after 0.083 to 24 hrs by LC/MS/MS analysis; type: ADME, organism-based; design: time upper 24 hr, dose 30 mg/kg, time lower 0.083 hr, route oral; conditions: in vivo; procedure, shortened: as §3
HCT-116 [13] = assay: Induction of apoptosis in human HCT116 cells after 48 hrs by Annexin V-FITC/propidium iodide staining-based flow cytometric analysis; type: functional, cell-based
Capan-2 = assay: Antiproliferative activity against human Capan2 cells after 96 hrs by MTT assay; type: functional, cell-based; conditions: Capan-2, 96 h
[14] = Apparent volume of distribution in ICR mouse at 3 mg/kg, iv measured after 0.033 to 24 hrs by LC/MS/MS analysis; type: ADME, organism-based; conditions: in vivo, read-out: Vz; procedure, shortened: as §3
HCT-8 = assay: Antiproliferative activity against human HCT8 cells after 96 hrs by MTT assay; type: functional, cell-based; conditions: HCT-8, 96 h
HCT-116 [15] = assay: Induction of apoptosis in human HCT116 cells assessed as live cells at 500 nM after 48 hrs by Annexin V-FITC/propidium iodide staining-based flow cytometric analysis (reference value: 89.6%); type: functional
HCT-116 [16] = assay: Antiproliferative activity against human HCT116 cells after 96 hrs by MTT assay; type: functional, cell-based; conditions: HCT-116, 96 h
[17] = Cmax in ICR mouse at 30 mg/kg, po measured after 0.083 to 24 hrs by LC/MS/MS analysis; type: ADME, organism-based; design: dose 30 mg/kg, route oral; conditions: in vivo; procedure, shortened: as §3
MCF7 = assay: Antiproliferative activity against human MCF7 cells after 96 hrs by MTT assay; type: functional, cell-based; conditions: MCF7, 96 h
HCT-116 [18] = assay: Induction of apoptosis in human HCT116 cells assessed as late apoptotic cells at 100 nM after 48 hrs by Annexin V-FITC/propidium iodide staining-based flow cytometric analysis (reference value: 3.87%); type: functional
Histone deacetylase 2 = Histone deacetylase 2 (Homo sapiens, UniProt Q92769); assay: Inhibition of recombinant human full length HDAC2 expressed in baculovirus infected Sf9 insect cells using Ac-peptide as substrate preincubated for 15 mins followed by substrate addition and measured after 1 hr; procedure, shortened: as §5
[19] = Toxicity in po dosed ICR mouse assessed as maximum tolerated dose; type: organism-based; conditions: in vivo
Procedure, shortened: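 Male ICR mice, 6−8 weeks old, given one dose; vehicle 0.5% cmc with Tween 80 for oral dosing, saline for intraperitoneal dosing. Clinical signs observed and body weights recorded for 7 consecutive days after dosing to set the maximum tolerated dose.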

[20] = Cmax in ICR mouse at 3 mg/kg, iv measured after 0.033 to 24 hrs by LC/MS/MS analysis; type: ADME, organism-based; design: dose 3 mg/kg, route intravenous; conditions: in vivo; procedure, shortened: as §3

Phosphatidylinositol 4,5-bisphosphate 3-kinase catalytic subunit beta isoform, sequence (P42338 whole entry, canonical isoform): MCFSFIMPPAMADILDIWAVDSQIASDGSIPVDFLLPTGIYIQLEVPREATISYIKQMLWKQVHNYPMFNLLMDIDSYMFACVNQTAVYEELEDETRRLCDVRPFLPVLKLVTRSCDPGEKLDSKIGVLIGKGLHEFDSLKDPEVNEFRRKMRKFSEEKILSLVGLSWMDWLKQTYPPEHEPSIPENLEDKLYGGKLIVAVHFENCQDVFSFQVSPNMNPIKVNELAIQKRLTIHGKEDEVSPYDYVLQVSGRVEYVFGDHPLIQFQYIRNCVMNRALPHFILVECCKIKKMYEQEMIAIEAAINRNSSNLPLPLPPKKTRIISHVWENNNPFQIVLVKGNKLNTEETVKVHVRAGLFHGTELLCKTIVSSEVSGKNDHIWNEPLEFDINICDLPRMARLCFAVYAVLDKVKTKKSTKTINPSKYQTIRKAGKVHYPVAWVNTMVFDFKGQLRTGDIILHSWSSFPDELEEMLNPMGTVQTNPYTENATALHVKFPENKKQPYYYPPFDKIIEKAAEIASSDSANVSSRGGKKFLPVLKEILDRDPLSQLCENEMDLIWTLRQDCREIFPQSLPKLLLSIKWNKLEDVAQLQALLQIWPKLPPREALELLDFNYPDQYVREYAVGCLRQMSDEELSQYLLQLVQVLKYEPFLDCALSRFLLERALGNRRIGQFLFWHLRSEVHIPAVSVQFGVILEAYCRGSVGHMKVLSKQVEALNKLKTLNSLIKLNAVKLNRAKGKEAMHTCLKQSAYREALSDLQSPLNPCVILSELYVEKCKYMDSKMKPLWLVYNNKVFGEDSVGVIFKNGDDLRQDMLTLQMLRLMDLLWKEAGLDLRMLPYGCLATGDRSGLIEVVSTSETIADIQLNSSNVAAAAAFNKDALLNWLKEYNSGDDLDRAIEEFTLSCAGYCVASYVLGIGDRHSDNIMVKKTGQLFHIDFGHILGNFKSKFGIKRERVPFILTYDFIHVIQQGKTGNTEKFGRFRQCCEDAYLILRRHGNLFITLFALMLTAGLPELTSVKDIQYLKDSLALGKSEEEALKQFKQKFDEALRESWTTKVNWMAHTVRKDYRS
Voltage-gated inwardly rectifying potassium channel KCNH2, sequence (Q12809 whole entry): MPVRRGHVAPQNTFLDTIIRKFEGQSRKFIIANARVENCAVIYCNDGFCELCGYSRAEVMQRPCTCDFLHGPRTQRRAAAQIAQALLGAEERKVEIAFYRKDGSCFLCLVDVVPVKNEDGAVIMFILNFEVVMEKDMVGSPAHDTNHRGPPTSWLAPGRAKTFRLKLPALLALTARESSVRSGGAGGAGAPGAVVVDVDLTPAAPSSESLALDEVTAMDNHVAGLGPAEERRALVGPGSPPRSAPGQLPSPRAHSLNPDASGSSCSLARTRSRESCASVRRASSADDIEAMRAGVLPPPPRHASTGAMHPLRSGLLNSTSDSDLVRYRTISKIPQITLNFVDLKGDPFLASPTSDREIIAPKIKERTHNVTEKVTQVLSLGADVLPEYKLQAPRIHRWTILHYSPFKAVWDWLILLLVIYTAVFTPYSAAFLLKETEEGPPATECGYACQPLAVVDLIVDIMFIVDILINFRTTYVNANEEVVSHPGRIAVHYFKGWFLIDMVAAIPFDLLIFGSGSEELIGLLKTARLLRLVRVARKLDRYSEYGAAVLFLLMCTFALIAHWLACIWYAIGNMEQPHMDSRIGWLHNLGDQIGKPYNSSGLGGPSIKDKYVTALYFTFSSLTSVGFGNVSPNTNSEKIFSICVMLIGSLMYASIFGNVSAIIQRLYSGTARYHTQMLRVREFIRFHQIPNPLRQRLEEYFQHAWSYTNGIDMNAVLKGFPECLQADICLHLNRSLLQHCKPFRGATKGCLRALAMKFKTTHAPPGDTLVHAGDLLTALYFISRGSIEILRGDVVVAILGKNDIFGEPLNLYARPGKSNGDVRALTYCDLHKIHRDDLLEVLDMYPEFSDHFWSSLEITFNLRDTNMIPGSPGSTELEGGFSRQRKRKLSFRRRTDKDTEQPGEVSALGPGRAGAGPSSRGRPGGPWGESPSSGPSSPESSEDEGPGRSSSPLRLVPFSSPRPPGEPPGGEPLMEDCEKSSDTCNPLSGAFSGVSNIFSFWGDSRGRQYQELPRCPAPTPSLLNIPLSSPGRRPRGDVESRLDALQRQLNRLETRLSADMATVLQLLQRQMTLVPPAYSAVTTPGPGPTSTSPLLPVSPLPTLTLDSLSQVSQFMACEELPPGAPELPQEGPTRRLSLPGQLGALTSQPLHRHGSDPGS
Histone deacetylase 8, sequence (Q9BY41 whole entry, canonical isoform): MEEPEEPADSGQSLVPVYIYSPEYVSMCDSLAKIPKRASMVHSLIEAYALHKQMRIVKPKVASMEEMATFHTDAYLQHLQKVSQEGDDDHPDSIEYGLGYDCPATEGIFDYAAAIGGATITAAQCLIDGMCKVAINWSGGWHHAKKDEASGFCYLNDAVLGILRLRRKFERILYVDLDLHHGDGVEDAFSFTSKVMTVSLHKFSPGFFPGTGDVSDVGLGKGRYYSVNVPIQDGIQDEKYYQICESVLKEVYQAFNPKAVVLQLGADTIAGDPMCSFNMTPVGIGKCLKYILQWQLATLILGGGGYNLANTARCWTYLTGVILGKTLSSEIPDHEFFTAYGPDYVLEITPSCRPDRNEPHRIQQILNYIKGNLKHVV
Phosphatidylinositol 4,5-bisphosphate 3-kinase catalytic subunit gamma isoform, sequence (P48736 whole entry, canonical isoform): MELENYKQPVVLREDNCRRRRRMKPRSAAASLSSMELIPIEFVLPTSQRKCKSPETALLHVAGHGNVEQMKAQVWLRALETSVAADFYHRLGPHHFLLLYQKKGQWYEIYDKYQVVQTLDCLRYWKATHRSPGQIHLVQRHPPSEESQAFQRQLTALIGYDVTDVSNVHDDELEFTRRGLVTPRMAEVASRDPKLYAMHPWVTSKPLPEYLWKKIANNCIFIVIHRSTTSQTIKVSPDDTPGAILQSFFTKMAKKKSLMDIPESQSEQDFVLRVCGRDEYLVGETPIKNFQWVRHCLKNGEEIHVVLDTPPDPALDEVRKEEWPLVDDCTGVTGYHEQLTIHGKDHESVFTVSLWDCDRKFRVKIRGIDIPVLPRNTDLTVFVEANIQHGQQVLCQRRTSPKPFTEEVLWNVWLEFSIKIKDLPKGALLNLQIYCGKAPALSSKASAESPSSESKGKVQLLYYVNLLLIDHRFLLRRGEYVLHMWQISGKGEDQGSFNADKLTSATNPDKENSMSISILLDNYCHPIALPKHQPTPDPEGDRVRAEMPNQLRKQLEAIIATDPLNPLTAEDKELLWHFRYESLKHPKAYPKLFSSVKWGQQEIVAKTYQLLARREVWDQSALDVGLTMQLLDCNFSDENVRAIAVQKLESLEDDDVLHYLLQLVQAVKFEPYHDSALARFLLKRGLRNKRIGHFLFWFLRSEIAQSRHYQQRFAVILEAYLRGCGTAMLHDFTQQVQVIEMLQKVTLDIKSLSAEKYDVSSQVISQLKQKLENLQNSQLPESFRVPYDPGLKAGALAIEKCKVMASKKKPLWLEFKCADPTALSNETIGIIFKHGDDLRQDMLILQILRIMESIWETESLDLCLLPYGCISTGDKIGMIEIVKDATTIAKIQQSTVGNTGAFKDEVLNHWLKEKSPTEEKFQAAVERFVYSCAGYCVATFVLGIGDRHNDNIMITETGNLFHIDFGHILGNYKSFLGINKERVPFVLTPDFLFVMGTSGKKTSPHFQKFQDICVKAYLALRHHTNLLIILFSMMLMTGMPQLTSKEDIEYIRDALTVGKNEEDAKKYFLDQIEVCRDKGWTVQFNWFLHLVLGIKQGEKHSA
Histone deacetylase 2, sequence (Q92769 whole entry): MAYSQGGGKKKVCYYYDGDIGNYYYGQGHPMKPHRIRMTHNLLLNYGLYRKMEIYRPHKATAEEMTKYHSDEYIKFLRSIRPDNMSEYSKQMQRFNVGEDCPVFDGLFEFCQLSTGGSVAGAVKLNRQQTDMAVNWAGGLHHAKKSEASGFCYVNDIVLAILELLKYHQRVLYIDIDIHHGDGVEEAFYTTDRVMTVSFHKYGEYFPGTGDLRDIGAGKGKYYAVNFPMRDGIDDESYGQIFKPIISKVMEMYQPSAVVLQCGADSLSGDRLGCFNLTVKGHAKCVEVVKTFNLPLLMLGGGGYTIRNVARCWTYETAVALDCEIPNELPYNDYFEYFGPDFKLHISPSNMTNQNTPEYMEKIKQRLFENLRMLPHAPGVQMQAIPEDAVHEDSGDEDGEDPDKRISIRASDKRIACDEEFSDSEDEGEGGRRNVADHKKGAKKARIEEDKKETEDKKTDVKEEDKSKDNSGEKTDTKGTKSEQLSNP

| Compound | IC50 (K562) | IC50 (HepG2) | IC50 [1] | Activity (HCT-116 [2]) | Activity (HCT-116 [3]) | Activity [4] | IC50 [5] | IC50 [6] | IC50 (NCI-H460) | Activity (HCT-116 [7]) | IC50 (SW1990) | IC50 (DU-145) | IC50 (Histone deacetylase 8) | Activity [10] | Tmax [11] | AUC(0-t) [12] | Activity (HCT-116 [13]) | IC50 (Capan-2) | Vd [14] | IC50 (HCT-8) | further results |
| --- | --- | --- | --- | --- | --- | --- | --- | --- | --- | --- | --- | --- | --- | --- | --- | --- | --- | --- | --- | --- | --- |
| COc1ccc(-c2cc(OCCN(C)c3ncc(C(=O)NO)cn3)c3ncnc(C)c3c2)cn1 | 1200 nM | 76 nM | 279 nM | 2.82% | 5.89% | Non-Toxic | > 30000 nM | 467 nM | 2700 nM | 5.97% | 230 nM | 66 nM | 12 nM | Non-Toxic | 1.8 min | 23.1 ng·h/mL | Dose-dependent effect | 270 nM | 50 L/kg | 59 nM | AUC [8]: 143 ng·h/mL; F [9]: 1.7%; Activity (HCT-116 [15]): 43.8%; IC50 (HCT-116 [16]): 7 nM; IC90 (HCT-116 [16]): 2800 nM; Cmax [17]: 9.39 ng/mL; IC50 (MCF7): 1100 nM; Activity (HCT-116 [18]): 9.92%; IC50 (Histone deacetylase 2): 3.4 nM; MTD [19]: > 2000 mg/kg; Cmax [20]: 417 ng/mL |
| COc1ncc(-c2cc(OCCCCCCC(=O)NO)c3ncnc(C)c3c2)cc1F | 6800 nM | 1100 nM | 101 nM | 3.64% | 5.48% | Non-Toxic | > 30000 nM | 67 nM | 3000 nM | 4.1% | 900 nM | 540 nM | 18 nM | Non-Toxic | 1.8 min | 230 ng·h/mL | Dose-dependent effect | 430 nM | 2.57 L/kg | 320 nM | AUC(0-inf) ([8]; ICR): 558 ng·h/mL; bioavailability ([9]; ICR): 4.2%; Activity (HCT-116 [15]): 67.9%; IC50 (HCT-116 [16]): 150 nM; IC90 (HCT-116 [16]): 48000 nM; Cmax [17]: 143 ng/mL; IC50 (MCF7): 2000 nM; Activity (HCT-116 [18]): 7.97%; IC50 (Histone deacetylase 2): 3 nM; MTD [19]: > 2000 mg/kg; Cmax [20]: 3050 ng/mL |
